# Calls of active or inactive are those of the source. The rule behind the calls is not given here.
# Assays:
# Plasmodium falciparum = assay: Antimalarial activity against Plasmodium falciparum; assay type: functional, organism-based
# [1] = tested on: Mycobacterium tuberculosis; assay: Antitubercular activity against Mycobacterium tuberculosis H37Rv at 6.25 ug/mL; assay type: functional, organism-based
# PC-3 = assay: Cytotoxicity against human PC3 cells; assay type: functional, cell-based
# Outline: (§1)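 Tested in the NCI in vitro antitumor screen of 60 human tumour cell lines, after a prior NCI three-cell-line, one-dose primary anticancer assay.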
# SF-539 = assay: Cytotoxicity against human SF539 cells; assay type: functional, cell-based; outline: as §1
# ACHN = assay: Cytotoxicity against human ACHN cells; assay type: functional, cell-based; outline: as §1
# HCT-116 = assay: Cytotoxicity against human HCT116 cells; assay type: functional, cell-based; outline: as §1
# COLO 205 = assay: Cytotoxicity against human COLO205 cells; assay type: functional, cell-based; outline: as §1
# SK-OV-3 = assay: Cytotoxicity against human SKOV3 cells; assay type: functional, cell-based; outline: as §1
# NCI/ADR-RES = assay: Cytotoxicity against human NCI/ADR-RES cells; assay type: functional, cell-based; outline: as §1
# HT-29 = assay: Cytotoxicity against human HT-29 cells; assay type: functional, cell-based; outline: as §1
# NCI-H460 = assay: Cytotoxicity against human NCI-H460 cells; assay type: functional, cell-based; outline: as §1
# UO-31 = assay: Cytotoxicity against human UO31 cells; assay type: functional, cell-based; outline: as §1
# A549 = assay: Cytotoxicity against human A549 cells; assay type: functional, cell-based; outline: as §1
# M14 = assay: Cytotoxicity against human M14 cells; assay type: functional, cell-based; outline: as §1
# 786-0 = assay: Cytotoxicity against human 786-0 cells; assay type: functional, cell-based; outline: as §1
# OVCAR-3 = assay: Cytotoxicity against human OVCAR-3 cells; assay type: functional, cell-based; outline: as §1
# SF-295 = assay: Cytotoxicity against human SF295 cells; assay type: functional, cell-based; outline: as §1
# [2] = Cytotoxicity against human […] cells; assay type: functional, cell-based; outline: as §1
# DU-145 = assay: Cytotoxicity against human DU145 cells; assay type: functional, cell-based; outline: as §1
# T47D = assay: Cytotoxicity against human T47D cells; assay type: functional, cell-based; outline: as §1
# HOP-62 = assay: Cytotoxicity against human HOP62 cells; assay type: functional, cell-based; outline: as §1
# SK-MEL-2 = assay: Cytotoxicity against human SK-MEL-2 cells; assay type: functional, cell-based; outline: as §1
# U-251 = assay: Cytotoxicity against human U251 cells; assay type: functional, cell-based; outline: as §1
# IGROV-1 = assay: Cytotoxicity against human IGROV1 cells; assay type: functional, cell-based; outline: as §1
# LOX IMVI = assay: Cytotoxicity against human LOXIMVI cells; assay type: functional, cell-based; outline: as §1
# CCRF-CEM = assay: Cytotoxicity against human CCRF-CEM cells; assay type: functional, cell-based; outline: as §1
# MCF7 = assay: Cytotoxicity against human MCF7 cells; assay type: functional, cell-based; outline: as §1
# SR = assay: Cytotoxicity against human SR cells; assay type: functional, cell-based; outline: as §1
Structure (SMILES),Activity [1],IC50 (PC-3),IC50 (SF-539),IC50 (ACHN),IC50 (HCT-116),IC50 (COLO 205),IC50 (SK-OV-3),IC50 (NCI/ADR-RES),IC50 (HT-29),IC50 (NCI-H460),IC50 (UO-31),IC50 (A549),IC50 (M14),IC50 (786-0),IC50 (OVCAR-3),IC50 (SF-295),IC50 [2],IC50 (DU-145),IC50 (T47D),IC50 (HOP-62),further results
CC/C=C/[C@H](CC)C/C(=C/[C@@]1(CC)C[C@H](CC)[C@H](CC(=O)OC)OO1)CC,inactive,–,–,–,–,–,–,–,–,–,–,–,–,–,–,–,–,–,–,–,IC50 (Plasmodium falciparum): ≥ 50 µg/mL
CC/C=C/[C@H](CC)C/C=C/[C@@]1(CC)C[C@H](CC)[C@H](CC(=O)OC)OO1,inactive,–,–,–,–,–,–,–,–,–,–,–,–,–,–,–,–,–,–,–,–
CC/C=C/[C@H](CC)C/C=C/[C@@]1(CC)C[C@H](CC)[C@H](CC(=O)O)OO1 [PLAKORTIDE M],–,1600 nM,1800 nM,1700 nM,2000 nM,1500 nM,1300 nM,1800 nM,1400 nM,1800 nM,1400 nM,1800 nM,6800 nM,1600 nM,2000 nM,1800 nM,1300 nM,1900 nM,2200 nM,1600 nM,IC50 (SK-MEL-2): 11100 nM; IC50 (U-251): 1700 nM; IC50 (IGROV-1): 600 nM; IC50 (LOX IMVI): 500 nM; IC50 (CCRF-CEM): 200 nM; IC50 (MCF7): 2900 nM; IC50 (SR): 400 nM
CC/C=C/[C@H](CC)C/C(=C/[C@@]1(CC)C[C@H](CC)[C@H](CC(=O)O)OO1)CC [PLAKORTIDE N],–,300 nM,1500 nM,200 nM,400 nM,1300 nM,1900 nM,400 nM,500 nM,200 nM,10 nM,100 nM,1600 nM,1300 nM,1100 nM,300 nM,< 10 nM,400 nM,1300 nM,900 nM,IC50 (SK-MEL-2): 1700 nM; IC50 (U-251): 500 nM; IC50 (IGROV-1): 60 nM; IC50 (LOX IMVI): 30 nM; IC50 (CCRF-CEM): 100 nM; IC50 (MCF7): 1800 nM; IC50 (SR): 100 nM
